Screens: PubChem, several laboratories
T cruzi inh: blocks replication of Trypanosoma cruzi | 300,000 tested, 1.4% active | AID 1885 | inhibition, % (no concentration beside the values) | T. cruzi beta-gal in NIH3T3, luminescence, 90 h;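 active = mean inhibition across valid replicates above about 55%, limit read from the data; inconclusive = mean below that limit but half or more replicates reach it; inactive = mean below it, under half of replicates reach it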;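 note: signal also drops with host cell toxicity which is not excluded here; 0% = plate median of DMSO wells and 100% = zero luminescence signal; higher percent means less beta-gal luminescence so fewer parasites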
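System – NIH/3T3 host cells with β-galactosidase reporter T. cruzi · Doses – single 50 nL compound addition per well in DMSO · Reagent – 5000 T. cruzi trypomastigotes/well · Medium – Low-serum DMEM with 2% FBS · Timing – ≥90 h infection period, 3 h prior cell attachment · Evaluation – parasite load inhibition, % · Technique – GalScreen luminescence, 60 min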
SKKanGAS inh: blocks kanamycin growth of S. pyogenes SKKanGAS strain | BacTiter-Glo, 6 h | inhibition, % at 7.5 µM | 300,000 tested, 1.3% active | AID 1662;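 active = mean replicate score, as percent of positive control median, at least 50; inconclusive = mean below 50 but one replicate at or above 50; inactive = mean and every replicate below 50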;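 note: strain carries kanamycin resistance gene driven by streptokinase promoter and grows in 40 µg/ml kanamycin; loss of luminescence reflects streptokinase promoter inhibition or plain growth inhibition; 0% = median of DMSO wells and 100% = positive control at its reference dose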
Calb FLC: C. albicans growth modulation with fluconazole; AID 1979; growth inhibition, % (concentration not given with the values); 300,000 tested, 0.57% active; C. albicans CaCi-2 + fluconazole, Alamar Blue growth, 48 h;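 active = growth inhibition above about 58% in most replicates, limit read from the data, passing the limit was not always enough; inconclusive = exactly half the replicates above a set limit; inactive = most replicates below a set limit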;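 note: all wells also contain fluconazole at 8 µg/ml as a sub-toxic cotreatment; 0% = median of DMSO wells and 100% = median of geldanamycin control wells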
CSC inhib: cancer stem cell inhibition; cancer stem cell-like cells viability, luminescence; inhibition, % at 7.5 µM; 300,000 tested, 1.1% active; in the data active = inhibition above about 75%; inconclusive = no clear call, values can overlap the other calls; tested in HMLE shEcad cells
Beta cell apopt: blocks beta cell apoptosis. INS-1E cytokine-induced death, ATP luminescence, 48 h; percent of positive-control rescue, neutral wells zero. AID 435005. protection from apoptosis, % (test concentration not listed). 300,000 tested, 0.8% active;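 active = Every replicate reaches about 75%, or at least half do and their mean reaches it too, limit read from the data; inconclusive = At least half of replicates reach the limit but their mean does not; inactive = Under half of replicates reach the limit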;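 note: 0% = cytokine-treated negative control wells and 100% = positive control rescue; higher means more ATP so stronger rescue from cytokine killing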
Mdm2 MdmX PPI: human Mdm2/MdmX binding inhibition. O15151+Q00987. SaOS-2 split-luciferase Mdm2/MdmX complementation, luminescence. inhibition, % at 8 µM. 330,000 tested, 3% active. AID 485346;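 active = inhibition of at least 50% at 8 µM in the primary screen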
Target sequence (O15151 whole entry, looked up): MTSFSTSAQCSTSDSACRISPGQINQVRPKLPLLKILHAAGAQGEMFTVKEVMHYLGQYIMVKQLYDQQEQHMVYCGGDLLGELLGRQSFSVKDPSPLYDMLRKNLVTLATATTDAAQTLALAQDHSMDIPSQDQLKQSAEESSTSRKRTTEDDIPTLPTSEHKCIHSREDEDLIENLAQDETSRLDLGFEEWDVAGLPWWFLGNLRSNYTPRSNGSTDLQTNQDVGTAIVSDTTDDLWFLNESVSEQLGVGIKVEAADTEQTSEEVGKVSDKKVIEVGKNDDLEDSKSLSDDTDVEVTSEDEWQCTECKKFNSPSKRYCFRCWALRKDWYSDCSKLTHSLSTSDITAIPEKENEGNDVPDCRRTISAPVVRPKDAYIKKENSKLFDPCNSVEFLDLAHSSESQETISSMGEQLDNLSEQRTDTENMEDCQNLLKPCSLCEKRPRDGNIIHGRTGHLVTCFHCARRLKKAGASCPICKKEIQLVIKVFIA
Target sequence (Q00987 whole entry, looked up): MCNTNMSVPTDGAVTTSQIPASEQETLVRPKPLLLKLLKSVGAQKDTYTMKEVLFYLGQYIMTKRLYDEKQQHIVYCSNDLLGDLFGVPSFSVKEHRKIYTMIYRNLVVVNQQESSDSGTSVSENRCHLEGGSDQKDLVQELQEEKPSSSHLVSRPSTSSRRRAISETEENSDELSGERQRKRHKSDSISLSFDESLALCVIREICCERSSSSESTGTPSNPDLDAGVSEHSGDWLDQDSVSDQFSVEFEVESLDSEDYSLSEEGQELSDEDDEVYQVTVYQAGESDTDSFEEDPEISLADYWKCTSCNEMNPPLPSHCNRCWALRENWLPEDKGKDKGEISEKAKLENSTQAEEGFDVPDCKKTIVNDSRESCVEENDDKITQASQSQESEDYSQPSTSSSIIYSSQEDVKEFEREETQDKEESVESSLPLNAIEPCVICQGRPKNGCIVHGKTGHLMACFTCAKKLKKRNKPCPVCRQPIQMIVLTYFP
Mdm2 MdmX conf: confirmation of human Mdm2/MdmX interaction inhibitors; inhibition, % at 8 µM; Mdm2-MdmX binding, luminescent assay; 10,000 tested, 55% active; shares compounds with Mdm2 MdmX PPI; in the data active = inhibition above about 40%
Full FLuc ctr: inhibits full-length luciferase, flagging false Mdm2/MdmX hits | shares compounds with Mdm2 MdmX PPI | SaOS-2 full-length luciferase counterscreen, luminescence | inhibition, % at 8 µM | 6,200 tested, 77% active | AID 504607;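 active = mean inhibition at 8 µM reaching about 37%, which flags the compound as non-specific, limit read from the data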;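 note: p53-null SaOS-2 cells with luciferase driven by a doxycycline-inducible promoter; compound on cells about two nights before reading with doxycycline added after day one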
* = called active by the depositor; u = inconclusive; x = no result shown. An excerpt weighted towards active compounds, which were near 5.7% of everything screened.

SMILES	T cruzi inh	SKKanGAS inh	Calb FLC	CSC inhib	Beta cell apopt	Mdm2 MdmX PPI	Mdm2 MdmX conf	Full FLuc ctr
CCC(C)c1ccc(NC(=O)c2cccnc2)cc1 (stereo not drawn)	8	-9	-3	-6	12	-138	x	x
CCc1nnc(NC(=O)c2ccc(-c3ccc(Cl)cc3)o2)s1	-10	-13	12	-1	-8	65*	-12	x
Cc1ccccc1N=Nc1c(C)[nH]n(C(N)=S)c1=O	-4	0	27	0	28	-38	x	x
CN=c1scc(-c2cccs2)n1/N=C/c1ccccc1O	7	2	1	-8	10	95*	96*	13
CC(=O)Nc1cccc(-c2csc(Nc3ncccn3)n2)c1	-13	6	-6	x	x	x	x	x
COc1ccc(C)cc1Nc1nc(N)c2cc(OC)c(OC)cc2n1	35	-2	4	6	16	51*	15	x
CCOc1ccc(NC(=O)CN(C)C(=O)c2cc([N+](=O)[O-])ccc2N2CCOCC2)cc1OCC	-6	3	6	4	x	5	x	x
CCOc1ccc(Br)cc1C1=CC(=O)C[C@H](c2ccc(OC)cc2)C1	x	x	x	82*	9	55*	48*	48*
Oc1ccc(Br)cc1-c1cc(-c2ccc(Cl)cc2)n[nH]1	-24	27	1	53	92*	85*	32	6
CCNC(=S)Nc1ccc(OCc2nc3ccccc3s2)cc1	5	-6	-1	-4	12	-100	x	x
Cc1ccc2nc(-c3cccc(NC(=O)c4ccc5c(c4)OCCO5)c3)oc2c1	-24	41	-5	-13	-3	-11	x	x
Cc1cccc(C(=O)N[C@H](C(=O)Nc2nc3ccccc3[nH]2)C(C)C)c1	12	16	8	69	26	73*	68*	100*
COc1ccc(NS(=O)(=O)c2cc(NC(=O)c3ccc(=O)[nH]n3)ccc2C)cc1	x	x	x	x	6	52*	46*	65*
Cc1onc(-c2ccccc2Cl)c1C(=O)O/N=C(\N)c1ccccc1	59*	7	-4	41	5	100*	92*	112*
CCc1ccc(NC(=O)CSc2nc3n[nH]c(C)c3c(=N)n2-c2cccc(OC)c2)cc1	9	29	-8	6	15	66*	56*	61*
O=C(c1nc2ccc(Cl)cn2c1CN1CCCC1)N1CCc2ccccc2C1	1	2	-5	1	3	17	x	x
Cc1ccc(S(=O)(=O)N(C)C)cc1NC(=O)CCCNC(=O)c1ccc(Cl)cc1	-3	-3	-12	1	-3	-7	x	x
CC(NC(=O)c1ccc(CS(C)(=O)=O)cc1)c1ccc(-c2ccccc2)cc1 (stereo not drawn)	17	1	-19	-4	-2	52*	-2	x
O=C(Cn1nnnc1CN1CCOCC1)N1CCC(c2cccc(Cl)c2)C1 (stereo not drawn)	-1	-3	-1	-8	-4	15	x	x
CCN(CC)CCNc1nc(-n2nc(C)cc2C)nc2sc3c(c12)CC(C)(C)OC3	u	2	5	13	-9	61*	35	x
COc1ccc(C(=O)C2CCCN(Cc3cc(Cl)ccc3O)C2)c(OC)c1 (stereo not drawn)	31	-2	34	22	x	6	x	x
Cc1cc2c(cc1C)-c1c(ssc1=Nc1ccc(S(N)(=O)=O)cc1)C(C)(C)N2	26	50*	4	-2	28	62*	40*	44*
O=C(Cn1cnc([N+](=O)[O-])c1)c1ccc(Cl)cc1	-1	-4	3	-1	-1	33	x	x
COC(=O)c1cc(NC(=O)c2c(Cl)nc3sccn23)cc(C(=O)OC)c1	-8	-3	0	2	24	68*	13	x
O=C(Cn1c(NCCCO)nc2ccccc21)c1ccc(Cl)cc1Cl	-6	7	-5	12	5	1	x	x
SMILES	T cruzi inh	SKKanGAS inh	Calb FLC	CSC inhib	Beta cell apopt	Mdm2 MdmX PPI	Mdm2 MdmX conf	Full FLuc ctr
Cn1c(=O)c2c(SCC(=O)Nc3ccccc3F)nc(C3CC3)nc2n(C)c1=O	-14	25	0	-8	-2	79*	17	x
COc1ccc2[nH]cc(C(=O)CCl)c2c1	61*	-18	56	39	-68	95*	100*	51*
CCOC(=O)c1ccc(NS(=O)(=O)c2ccc3oc(=O)[nH]c3c2)cc1	-4	-3	-1	-7	-1	10	x	x
COC(=O)c1cc(=O)nc2sccn12	5	-2	-3	-1	-3	19	x	x
CCN1/C(=C/C(C)=O)Sc2ccc(OC)cc21	8	1	24	-4	-1	24	x	x
CCS(=O)(=O)c1ncc(Cl)c(C(=O)Nc2ccc(S(=O)(=O)N3CCC(C)CC3)cc2)n1	62*	9	1	118*	108*	100*	100*	52*
NC1=NC(=Nc2ccc(Cl)cc2)c2ccccc21	-10	-5	12	28	-7	55*	-12	x
CSc1ncc(Cl)c(C(=O)Nc2nnc(SC)s2)n1	8	-10	6	x	2	12	x	x
CC(CNC(=O)c1ccccc1Cl)NC(=O)c1ccccc1Cl (stereo not drawn)	-16	-9	-5	-18	x	22	x	x
COc1cc(/C=C2\SC(=Nc3ccc(O)cc3)NC2=O)cc(OC)c1O	-17	-4	12	49	6	56*	41*	81*
O=C(CC1C[C@H](C(=O)N2CCCCC2)[C@@]2(CCc3ccccc3)c3[nH]c4ccccc4c3CCN2C1=O)NCCC1=CCCCC1 (stereo partly drawn)	x	x	x	x	22	79*	23	x
Cc1ccc(-c2[nH]c3ccccc3c2C(C[N+](=O)[O-])c2ccco2)cc1 (stereo not drawn)	31	31	-1	x	26	63*	23	x
CC(C)C(=O)NC(c1ccc(Cl)cc1Cl)c1ccc2cccnc2c1O (stereo not drawn)	40	81*	6	100*	x	84*	91*	22
CC(C)n1cnc2c(Nc3cccc(F)c3)nc(NCCO)nc21	12	4	7	-13	-7	62*	58*	82*
CC(C)(C)C1CCC(OC(=O)C[N+]2(C)CCCC2)CC1 (stereo not drawn)	5	9	-23	50	3	7	x	x
